Test results from ChEMBL document CHEMBL4152262, “Design, synthesis and evaluation of novel multi-target-directed ligands for treatment of Alzheimer's disease based on coumarin and lipoic acid scaffolds” (Eur J Med Chem, 2018).
pIC50: −log10 of the molar value.

Tests used:
[1] = test system: PC-12; test: Inhibition of H2O2-induced ROS generation in rat PC12 cells assessed as intracellular ROS level at 10 uM preincubated for 6 hrs followed by H2O2 addition measured after 18 hrs by DCFH-DA staining based fluorimetric method relative to control; assay type: functional; set-up: scale not given: the % may be the effect or the level left
Summary of the method: (§1)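 PC12 cells at 1×10^4/well in RPMI with 10% FBS and penicillin/streptomycin, 24 h at 37 °C, 5% CO2. Test samples (1, 5, 10, 50 µM; ≤0.5% DMSO) for 6 h, PBS wash, then H2O2 150 µM for 18 h. Loaded with 10 µM DCFH-DA for 30 min at 37 °C in the dark, washed twice. DCF fluorescence read at ex 485/em 528 nm as % of untreated control. Three independent experiments, mean ± SEM.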

[2] = test system: PC-12; test: Inhibition of H2O2-induced ROS generation in rat PC12 cells assessed as intracellular ROS level at 1 uM preincubated for 6 hrs followed by H2O2 addition measured after 18 hrs by DCFH-DA staining based fluorimetric method relative to control; assay type: functional; set-up: scale not given: the % may be the effect or the level left; summary of the method: as §1
[3] = test system: PC-12; test: Inhibition of H2O2-induced ROS generation in rat PC12 cells assessed as intracellular ROS level at 50 uM preincubated for 6 hrs followed by H2O2 addition measured after 18 hrs by DCFH-DA staining based fluorimetric method relative to control; assay type: functional; set-up: scale not given: the % may be the effect or the level left; summary of the method: as §1
[4] = test system: PC-12; test: Inhibition of H2O2-induced ROS generation in rat PC12 cells assessed as intracellular ROS level at 5 uM preincubated for 6 hrs followed by H2O2 addition measured after 18 hrs by DCFH-DA staining based fluorimetric method relative to control; assay type: functional; set-up: scale not given: the % may be the effect or the level left; summary of the method: as §1
[5] = test system: PC-12; test: Neuroprotection against H2O2-induced cell death in rat PC12 cells assessed as cell viability at 0.1 uM preincubated for 3 hrs followed by H2O2 stimulation measured after 2 hrs by MTT assay (reference value: 25.2 to 41.8%); assay type: functional; conditions: read-out: Activity
[6] = test system: PC-12; test: Neuroprotection against H2O2-induced cell death in rat PC12 cells assessed as increase in cell viability preincubated for 3 hrs followed by H2O2 stimulation measured after 2 hrs by MTT assay; assay type: functional, cell-based
[7] = target: Cholinesterase (Equus caballus, UniProt P81908); test: Inhibition of equine serum BuChE using butyrylthiocholine iodide as substrate pretreated for 5 mins followed by substrate addition by Ellman's method
Summary of the method: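 Ellman assay with horse serum BuChE (5 IU/mL) in 0.1 M phosphate buffer pH 8.0 with DTNB. Compound was preincubated with enzyme 5 min, then butyrylthiocholine iodide was added. Absorbance read at 412 nm. IC50 from a log concentration vs % inhibition curve; triplicate runs.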

[8] = target: Acetylcholinesterase (Electrophorus electricus, UniProt O42275); test: Inhibition of electric eel AChE using acetylthiocholine iodide as substrate pretreated for 5 mins followed by substrate addition by Ellman's method
[9] = test system: PC-12; test: Neuroprotection against H2O2-induced cell death in rat PC12 cells assessed as cell viability at 50 uM preincubated for 3 hrs followed by H2O2 stimulation measured after 2 hrs by MTT assay (reference value: 25.2 to 41.8%); assay type: functional; conditions: read-out: Activity
[10] = test system: PC-12; test: Neuroprotection against H2O2-induced cell death in rat PC12 cells assessed as cell viability at 20 uM preincubated for 3 hrs followed by H2O2 stimulation measured after 2 hrs by MTT assay (reference value: 25.2 to 41.8%); assay type: functional; conditions: read-out: Activity
[11] = test system: PC-12; test: Neuroprotection against H2O2-induced cell death in rat PC12 cells assessed as cell viability at 5 uM preincubated for 3 hrs followed by H2O2 stimulation measured after 2 hrs by MTT assay (reference value: 25.2 to 41.8%); assay type: functional; conditions: read-out: Activity
[12] = test system: PC-12; test: Neuroprotection against H2O2-induced cell death in rat PC12 cells assessed as cell viability at 10 uM preincubated for 3 hrs followed by H2O2 stimulation measured after 2 hrs by MTT assay (reference value: 25.2 to 41.8%); assay type: functional; conditions: read-out: Activity
[13] = test system: PC-12; test: Neuroprotection against H2O2-induced cell death in rat PC12 cells assessed as cell viability at 1 uM preincubated for 3 hrs followed by H2O2 stimulation measured after 2 hrs by MTT assay (reference value: 25.2 to 41.8%); assay type: functional; conditions: read-out: Activity
[14] = Inhibition of soybean 15-LOX assessed as reduction in conversion of linoleic acid to 13-hydroperoxylinoleic acid by spectrophotometric method; set-up: species or system Glycine max
Summary of the method: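 Soybean lipoxygenase type 1-B (final 167 U/mL) with compound (DMSO stock diluted in 0.1 M phosphate buffer pH 8) and linoleic acid (134 mM in ethanol) at room temperature. Formation of 13-hydroperoxylinoleic acid followed spectrophotometrically at 234 nm.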

[15] = target: Amyloid-beta precursor protein (Homo sapiens) (UniProt P05067); test: Inhibition of amyloid beta (1 to 42) (unknown origin) self-induced aggregation at 100 uM incubated for 48 hrs by thioflavin-T fluorescence assay relative to control
[16] = test system: SH-SY5Y; test: Neuroprotection against H2O2-induced cell death in human SH-SY5Y cells assessed as cell viability at 100 uM preincubated for 3 hrs followed by H2O2 addition measured after 24 hrs by MTT assay relative to control; conditions: read-out: Activity
[17] = test system: SH-SY5Y; test: Inhibition of amyloid beta (1 to 42) (unknown origin)-induced cell death in human SH-SY5Y cells assessed as cell viability at 100 uM preincubated for 3 hrs followed by amyloid beta (1 to 42) addition measured after 24 hrs by MTT assay relative to control; conditions: read-out: Activity
[18] = test system: SH-SY5Y; test: Inhibition of amyloid beta (1 to 42) (unknown origin)-induced cell death in human SH-SY5Y cells assessed as cell viability at 50 uM preincubated for 3 hrs followed by amyloid beta (1 to 42) addition measured after 24 hrs by MTT assay relative to control; assay type: functional; conditions: read-out: Activity
Summary of the method: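 SH-SY5Y cells grown in DMEM with 10% FBS, 1% L-glutamine and antibiotics, seeded at 5×10^3/well. Pretreated 3 h with compound (10 or 50 µM), then Aβ1-42 10 µM added for 24 h. MTT, formazan dissolved in DMSO, A570. Viability as blank-corrected % of untreated control; three independent experiments, mean ± SEM.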

[19] = test system: SH-SY5Y; test: Neuroprotection against H2O2-induced cell death in human SH-SY5Y cells assessed as cell viability at 50 uM preincubated for 3 hrs followed by H2O2 addition measured after 24 hrs by MTT assay relative to control; assay type: functional; conditions: read-out: Activity
Summary of the method: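 SH-SY5Y cells grown in DMEM with 10% FBS, 1% L-glutamine and antibiotics, 5×10^3/well. Compound (10 or 50 µM) for 3 h before 250 µM H2O2, then 24 h incubation. MTT read at 570 nm after DMSO solubilization. Viability as blank-corrected % of untreated control; three independent experiments, mean ± SEM.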

[20] = test system: PC-12; test: Inhibition of H2O2-induced ROS generation in rat PC12 cells preincubated for 6 hrs followed by H2O2 addition measured after 18 hrs by DCFH-DA staining based fluorimetric method; assay type: functional, cell-based; summary of the method: as §1
[21] = test system: PC-12; test: Cytotoxicity against rat PC12 cells assessed as effect on cell viability at 1 to 50 uM by MTT assay; assay type: cell-based; conditions: pc-12, 50 µM

Sequence of Acetylcholinesterase (O42275 whole entry): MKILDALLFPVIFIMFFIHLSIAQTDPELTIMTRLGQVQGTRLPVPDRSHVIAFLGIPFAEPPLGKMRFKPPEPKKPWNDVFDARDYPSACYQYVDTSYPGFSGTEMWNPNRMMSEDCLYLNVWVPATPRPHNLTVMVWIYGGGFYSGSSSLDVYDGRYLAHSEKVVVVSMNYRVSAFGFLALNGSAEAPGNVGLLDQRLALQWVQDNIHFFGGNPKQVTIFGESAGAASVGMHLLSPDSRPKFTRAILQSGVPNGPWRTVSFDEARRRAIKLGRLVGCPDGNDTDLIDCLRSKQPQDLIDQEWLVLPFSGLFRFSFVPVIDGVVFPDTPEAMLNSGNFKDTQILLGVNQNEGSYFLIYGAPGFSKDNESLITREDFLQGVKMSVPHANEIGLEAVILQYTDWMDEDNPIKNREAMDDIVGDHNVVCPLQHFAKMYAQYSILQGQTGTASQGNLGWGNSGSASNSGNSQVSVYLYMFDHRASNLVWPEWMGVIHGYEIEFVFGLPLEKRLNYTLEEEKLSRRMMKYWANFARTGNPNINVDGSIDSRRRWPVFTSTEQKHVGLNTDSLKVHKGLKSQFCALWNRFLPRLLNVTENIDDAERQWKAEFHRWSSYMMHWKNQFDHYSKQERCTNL
Sequence of Cholinesterase (P81908 whole entry): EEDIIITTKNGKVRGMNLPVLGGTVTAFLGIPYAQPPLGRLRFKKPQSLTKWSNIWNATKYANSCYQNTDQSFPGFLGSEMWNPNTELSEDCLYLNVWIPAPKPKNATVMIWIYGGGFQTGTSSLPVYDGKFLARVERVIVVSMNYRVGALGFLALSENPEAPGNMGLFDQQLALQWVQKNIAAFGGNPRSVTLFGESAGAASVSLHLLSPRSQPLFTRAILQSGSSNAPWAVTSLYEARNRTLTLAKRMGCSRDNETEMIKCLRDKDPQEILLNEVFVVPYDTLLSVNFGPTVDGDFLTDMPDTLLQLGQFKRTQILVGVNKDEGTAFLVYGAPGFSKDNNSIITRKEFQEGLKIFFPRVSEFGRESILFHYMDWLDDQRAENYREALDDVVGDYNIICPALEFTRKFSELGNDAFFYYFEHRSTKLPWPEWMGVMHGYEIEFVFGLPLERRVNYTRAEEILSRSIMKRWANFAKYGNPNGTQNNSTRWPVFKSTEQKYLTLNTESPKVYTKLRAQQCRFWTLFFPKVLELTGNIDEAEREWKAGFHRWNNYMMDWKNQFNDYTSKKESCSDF
Sequence of Amyloid-beta precursor protein (Homo sapiens) (P05067 whole entry): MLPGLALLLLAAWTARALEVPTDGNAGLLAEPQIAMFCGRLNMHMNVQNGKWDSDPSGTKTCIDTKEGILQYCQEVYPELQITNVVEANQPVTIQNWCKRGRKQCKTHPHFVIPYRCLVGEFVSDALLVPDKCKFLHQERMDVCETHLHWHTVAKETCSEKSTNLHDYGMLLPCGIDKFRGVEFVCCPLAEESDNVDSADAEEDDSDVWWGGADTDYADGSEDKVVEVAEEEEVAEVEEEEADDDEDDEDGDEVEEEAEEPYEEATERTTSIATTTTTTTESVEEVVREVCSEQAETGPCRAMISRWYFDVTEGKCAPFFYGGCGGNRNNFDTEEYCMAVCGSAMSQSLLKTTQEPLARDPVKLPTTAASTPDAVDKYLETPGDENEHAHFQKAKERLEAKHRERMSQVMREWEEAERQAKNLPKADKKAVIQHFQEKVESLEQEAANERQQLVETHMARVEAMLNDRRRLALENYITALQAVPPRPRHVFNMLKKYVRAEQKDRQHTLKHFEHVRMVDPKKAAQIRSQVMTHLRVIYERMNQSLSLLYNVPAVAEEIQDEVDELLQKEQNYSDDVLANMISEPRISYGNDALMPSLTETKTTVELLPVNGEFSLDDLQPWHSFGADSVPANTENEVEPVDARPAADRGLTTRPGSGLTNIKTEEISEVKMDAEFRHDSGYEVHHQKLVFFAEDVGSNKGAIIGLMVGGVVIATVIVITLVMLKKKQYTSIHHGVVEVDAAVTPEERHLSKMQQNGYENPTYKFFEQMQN

Structure (SMILES) | viability at 0.1 µM [5] [%] | Activity [6] | pIC50 [7] | pIC50 [8] | viability at 50 µM [9] [%] | viability at 20 µM [10] [%] | viability at 5 µM [11] [%] | viability at 10 µM [12] [%] | viability at 1 µM [13] [%] | pIC50 [14] | also measured
O=C(O)CCCCC1CCSS1 (stereo not drawn) [LIPOIC ACID, ALPHA] | – | – | – | – | – | – | – | – | – | – | Activity [1]: 105.72%; Activity [2]: 138.77%; Activity [3]: 55.9%; Activity [4]: 110.65%
COc1ccc(-c2cc3ccc(OCCCCn4cc(CNC(=O)CCCCC5CCSS5)nn4)cc3oc2=O)cc1OC (stereo unspecified) | 40.7 | Dose-dependent effect | < 4.00 | < 4.00 | 71.9 | 68.4 | 57.2 | 64 | 53 | < 4.00 | –
CO[C@H]1/C=C/O[C@@]2(C)Oc3c(C)c(O)c4c(O)c(c(/C=N/N5CCN(C)CC5)c(O)c4c3C2=O)NC(=O)/C(C)=C\C=C\[C@H](C)[C@H](O)[C@@H](C)[C@@H](O)[C@@H](C)[C@H](OC(C)=O)[C@@H]1C | – | – | – | – | – | – | – | – | – | – | inhibition [15]: 27.5%
O=C(CCCCC1CCSS1)NCc1cn(CCCCOc2ccc3cc(-c4ccc(Cl)cc4)c(=O)oc3c2)nn1 (stereo unspecified) | 38.8 | Dose-dependent effect | 4.28 | < 4.00 | 74.9 | 68.4 | 52 | 61.8 | 46.2 | < 4.00 | –
O=C(CCCCC1CCSS1)NCc1cn(CCCCOc2ccc3ccc(=O)oc3c2)nn1 (stereo unspecified) | 40.5 | Dose-dependent effect | < 4.00 | 4.18 | 75.8 | 69.8 | 52.8 | 65.1 | 45.9 | < 4.00 | –
CCOC(=O)c1cc2ccc(OCCCCCn3cc(CNC(=O)CCCCC4CCSS4)nn3)cc2oc1=O (stereo unspecified) | 34.4 | Dose-dependent effect | < 4.00 | 4.22 | 40.7 | 39.5 | 36.4 | 38.3 | 35.1 | < 4.00 | –
COc1cc2c(cc1OC)C(=O)C(CC1CCN(Cc3ccccc3)CC1)C2 (stereo unspecified) [DONEPEZIL] | – | – | – | – | – | – | – | – | – | – | viability at 100 µM [16]: 33%; viability at 100 µM [17]: 39.9%
COc1ccc(-c2cc3ccc(OCCCCCn4cc(CNC(=O)CCCCC5CCSS5)nn4)cc3oc2=O)cc1OC (stereo unspecified) | 38.5 | Dose-dependent effect | < 4.00 | < 4.00 | 55 | 51.9 | 46.9 | 50.5 | 42.2 | < 4.00 | –
Cc1cc(=O)oc2cc(OCCCCCn3cc(CNC(=O)CCCCC4CCSS4)nn3)ccc12 (stereo unspecified) | 45.6 | Dose-dependent effect | < 4.00 | < 4.00 | 73.7 | 70.3 | 61 | 66.3 | 56.5 | < 4.00 | –
Cc1cc(=O)oc2cc(OCCCn3cc(CNC(=O)CCCCC4CCSS4)nn3)ccc12 (stereo unspecified) | 44.8 | Dose-dependent effect | < 4.00 | 4.26 | 75.4 | 74.3 | 64.6 | 69.4 | 54.5 | < 4.00 | Activity [1]: 122.93%; Activity [2]: 118.8%; viability at 50 µM [18]: 72.9%; viability at 50 µM [19]: 55.6%; inhibition [20]: Dose-dependent effect; Activity [3]: 49.24%; Activity [4]: 131.54%; inhibition [15]: 26.6%; Activity [21]: Non-Toxic
O=C(CCCCC1CCSS1)NCc1cn(CCCCOc2ccc3cc(-c4ccc(Cl)c(Cl)c4)c(=O)oc3c2)nn1 (stereo unspecified) | 39.6 | Dose-dependent effect | 4.99 | < 4.00 | 69.5 | 62.9 | 53.2 | 58.9 | 49.3 | < 4.00 | –
